Reference: ChEMBL document CHEMBL4330069, “Boosting the efficacy of anti-MRSA β-lactam antibiotics via an easily accessible, non-cytotoxic and orally bioavailable FtsZ inhibitor” (Eur J Med Chem, 2019)
Values after ≈ are worked out from the molar mass of the structure shown.

Assays:
[1] = tested on: Staphylococcus aureus; experiment: Synergistic antibacterial activity against multidrug-resistant Staphylococcus aureus isolate 254 assessed as fractional Inhibitory concentration index in presence of cefuroxime by broth microdilution assay; type: functional
[2] = tested on: Staphylococcus aureus; experiment: Synergistic antibacterial activity against multidrug-resistant Staphylococcus aureus isolate 85 in presence of amoxicillin by broth microdilution assay; type: functional
[3] = tested on: Staphylococcus aureus; experiment: Antibacterial activity against multidrug-resistant Staphylococcus aureus isolate 1344 by broth microdilution assay; type: functional
Summary of the method: (§1)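 Broth microdilution MIC per CLSI guidelines against clinical MRSA isolates, for β-lactams and test compound alone and in combination. Compounds were dissolved in DMSO. Growth was read by eye, in duplicate. FIC index = FIC(compound) + FIC(drug); synergy defined as FIC index ≤0.5.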

[4] = tested on: Staphylococcus aureus; experiment: Synergistic antibacterial activity against multidrug-resistant Staphylococcus aureus isolate 2895 in presence of cefuroxime by broth microdilution assay; type: functional
Summary of the method: (§2)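 CLSI broth microdilution on clinical MRSA isolates. MICs were measured for the β-lactam alone, the test agent alone and the two combined. Compounds were dissolved in DMSO, and growth inhibition was scored by eye. FIC index is the sum, over both agents, of MIC in combination divided by MIC alone. An FIC index ≤0.5 was taken as synergy.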

[5] = tested on: Staphylococcus aureus; experiment: Synergistic antibacterial activity against multidrug-resistant Staphylococcus aureus isolate 774 assessed as fractional Inhibitory concentration index in presence of meropenem by broth microdilution assay; type: functional
[6] = Half life in Sprague-Dawley rat at 1 mg/kg, iv by UPLC-MS/MS analysis; type: ADME, organism-based; details: in vivo
Summary of the method: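 Male Sprague–Dawley rats (250-280 g) dosed IV at 1 mg/kg or by oral feeding at 50 mg/kg. Jugular blood taken from 5 to 420 min (IV) or 2 to 600 min (oral). Plasma proteins precipitated with methanol, then analysed by UPLC-MS/MS with positive ESI. Parameters from non-compartmental analysis.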

[7] = tested on: Staphylococcus aureus; experiment: Synergistic antibacterial activity against multidrug-resistant Staphylococcus aureus isolate 3332 in presence of meropenem by broth microdilution assay; type: functional; summary of the method: as §2
[8] = tested on: Staphylococcus aureus; experiment: Synergistic antibacterial activity against multidrug-resistant Staphylococcus aureus isolate 1449 in presence of cefuroxime by broth microdilution assay; type: functional
Summary of the method: (§3)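 Clinical MRSA isolate panel; compound and β-lactam tested alone and in combination by CLSI broth microdilution, compounds dissolved in DMSO, growth inhibition scored by eye, run in duplicate. FIC index = FIC(compound) + FIC(drug), each the MIC in combination divided by the MIC alone; an index ≤ 0.5 was called synergy.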

[9] = tested on: Staphylococcus aureus; experiment: Synergistic antibacterial activity against multidrug-resistant Staphylococcus aureus isolate 3411 in presence of methicillin by broth microdilution assay; type: functional
[10] = tested on: Staphylococcus aureus; experiment: Synergistic antibacterial activity against multidrug-resistant Staphylococcus aureus isolate 3580 in presence of meropenem by broth microdilution assay; type: functional
[11] = tested on: Staphylococcus aureus; experiment: Synergistic antibacterial activity against multidrug-resistant Staphylococcus aureus isolate 1449 assessed as fractional Inhibitory concentration index in presence of cefuroxime by broth microdilution assay; type: functional
Summary of the method: (§4)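 CLSI broth microdilution run on clinical MRSA isolates with each β-lactam alone, the test agent alone, and the two combined; agents dissolved in DMSO. Growth inhibition was read by eye. FIC index = FIC(compound) + FIC(β-lactam), where each FIC is the MIC in combination divided by the MIC alone. An index ≤0.5 was taken as synergy.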

[12] = tested on: Staphylococcus aureus; experiment: Synergistic antibacterial activity against multidrug-resistant Staphylococcus aureus isolate 1717 in presence of cefuroxime by broth microdilution assay; type: functional; summary of the method: as §3
[13] = tested on: Staphylococcus aureus; experiment: Synergistic antibacterial activity against multidrug-resistant Staphylococcus aureus isolate 2516 assessed as fractional Inhibitory concentration index in presence of cefuroxime by broth microdilution assay; type: functional; summary of the method: as §4
[14] = tested on: Staphylococcus aureus; experiment: Synergistic antibacterial activity against multidrug-resistant Staphylococcus aureus isolate 1449 in presence of amoxicillin by broth microdilution assay; type: functional; summary of the method: as §3
[15] = tested on: Staphylococcus aureus; experiment: Synergistic antibacterial activity against multidrug-resistant Staphylococcus aureus isolate 1344 assessed as fractional Inhibitory concentration index in presence of methicillin by broth microdilution assay; type: functional; summary of the method: as §4
[16] = tested on: Staphylococcus aureus; experiment: Synergistic antibacterial activity against multidrug-resistant Staphylococcus aureus isolate 1136 in presence of amoxicillin by broth microdilution assay; type: functional; summary of the method: as §1
[17] = tested on: Staphylococcus aureus; experiment: Synergistic antibacterial activity against multidrug-resistant Staphylococcus aureus isolate 2895 in presence of amoxicillin by broth microdilution assay; type: functional; summary of the method: as §2
[18] = tested on: Staphylococcus aureus; experiment: Synergistic antibacterial activity against multidrug-resistant Staphylococcus aureus isolate 1136 assessed as fractional Inhibitory concentration index in presence of cefuroxime by broth microdilution assay; type: functional; summary of the method: as §4
[19] = tested on: Staphylococcus aureus; experiment: Synergistic antibacterial activity against multidrug-resistant Staphylococcus aureus isolate 256 assessed as fractional Inhibitory concentration index in presence of methicillin by broth microdilution assay; type: functional
[20] = tested on: Staphylococcus aureus; experiment: Synergistic antibacterial activity against multidrug-resistant Staphylococcus aureus isolate 2728 assessed as fractional Inhibitory concentration index in presence of amoxicillin by broth microdilution assay; type: functional

CCCCCCCCCNc1ccc(F)c(C(N)=O)c1F
fractional inhibitory concentration index (FICI) [1]: 0.3 | MIC [2]: 8 µg/mL | MIC [3]: 16 µg/mL (≈ 53.6 µM) | MIC [4]: 4 µg/mL | fractional inhibitory concentration index (FICI) [5]: 0.1 | half-life [6]: 5.5 h | MIC [7]: 4 µg/mL | MIC [8]: 2 µg/mL | MIC [9]: 2 µg/mL | MIC [10]: 8 µg/mL | fractional inhibitory concentration index (FICI) [11]: 1.5 | MIC [12]: 2 µg/mL | fractional inhibitory concentration index (FICI) [13]: 0.1 | MIC [14]: 0.5 µg/mL | fractional inhibitory concentration index (FICI) [15]: 0.3 | MIC [16]: 16 µg/mL | MIC [17]: 16 µg/mL | fractional inhibitory concentration index (FICI) [18]: 0.1 | fractional inhibitory concentration index (FICI) [19]: 0 | fractional inhibitory concentration index (FICI) [20]: 0.1
